FGF22 binding = shifts melting point of recombinant human FGF22 | recombinant FGF22 thermal shift, SYPRO orange fluorescence; percent of sucrose octasulfate shift, DMSO zero | activity (Tm shift, normalised), % at 9.99 µM | 340,000 compounds, 1.5% hits | AID 651658 | Q9HCT0;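 active means mean Tm shift, scaled 0 neutral to 100 positive control, at about 1.3% or above, every replicate too, limit read from the data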
Casp6 inh = blocks human caspase-6 cleavage activity. P55212. purified caspase-6, Z-VEID-R110 cleavage fluorescence. inhibition, % at 12.5 µM. 350,000 compounds, 0.53% hits. AID 686996;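 active means mean inhibition across replicates at least about 35%, with every replicate also reaching that limit, limit read from the data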;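 further: 0% = median of neutral control wells and 100% = no fluorescence left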
NSD2 inh = inhibitors of human histone methyltransferase NSD2 | 310,000 compounds, 0.54% hits | inhibition, % at 12.5 µM | NSD2 peptide methylation, AlphaScreen, 120 min | AID 743445; in the data active means inhibition above about 50%
UCH37 DUB inh = human UCH37 deubiquitinating enzyme inhibition; inhibition, % (concentration not given with the values); AID 588478; purified proteasome/UCH37, Ub-AMC cleavage fluorescence; Q9Y5K5; 330,000 compounds, 0.33% hits;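 active means mean inhibition over replicate wells above about 20%, limit read from the data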;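 further: 0% = compound-free wells with enzyme and 100% = wells lacking proteasome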
Target sequence (Q9Y5K5 whole entry, looked up): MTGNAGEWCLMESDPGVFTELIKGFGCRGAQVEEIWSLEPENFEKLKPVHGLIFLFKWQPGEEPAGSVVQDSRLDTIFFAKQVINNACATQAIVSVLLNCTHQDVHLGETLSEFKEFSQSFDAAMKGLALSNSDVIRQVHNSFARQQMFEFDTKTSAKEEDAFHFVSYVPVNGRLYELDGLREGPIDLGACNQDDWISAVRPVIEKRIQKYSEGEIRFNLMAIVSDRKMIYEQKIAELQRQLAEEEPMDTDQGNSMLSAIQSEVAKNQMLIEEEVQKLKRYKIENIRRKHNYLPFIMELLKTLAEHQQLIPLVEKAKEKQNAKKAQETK
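Signal – fluorescence, ex 355 nm, em 460 nm · System – Proteasome-bound UCH37 · Input – 0.15 nM proteasome as dispensed · Timing – 30 min preincubation with enzyme, 25 min cleavage at room temperature · Read-out basis – percent inhibition of cleavage signal versus uninhibited and no-proteasome wells · Medium – Tris-HCl pH 7.4 with ATP-MgCl2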
SIRT5 block = inhibitors of human sirtuin-5 desuccinylase. Q9NXA8. 330,000 compounds, 1.1% hits. inhibition, % at 15 µM. Purified SirT5, succinyl-peptide AMC, trypsin-coupled fluorescence; in the data active means inhibition above about 15%
Target sequence (Q9NXA8 whole entry, looked up): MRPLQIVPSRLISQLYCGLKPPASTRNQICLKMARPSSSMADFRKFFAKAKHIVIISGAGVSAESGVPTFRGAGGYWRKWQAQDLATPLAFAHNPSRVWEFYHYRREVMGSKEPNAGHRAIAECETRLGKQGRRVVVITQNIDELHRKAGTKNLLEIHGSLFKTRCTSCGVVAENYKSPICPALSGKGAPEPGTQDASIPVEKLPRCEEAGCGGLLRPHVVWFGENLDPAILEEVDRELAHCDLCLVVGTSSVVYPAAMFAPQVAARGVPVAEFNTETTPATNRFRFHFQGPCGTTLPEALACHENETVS
The depositor's hits bear a star; · = not tested or not shown. Hits are enriched below; roughly 2.6% of the tested compounds scored in any of these assays.

SMILES | FGF22 binding | Casp6 inh | NSD2 inh | UCH37 DUB inh | SIRT5 block
O=C(O)/C(=C\c1ccco1)NC(=O)c1cccc2ccccc12 | 0 | 41* | -4 | 4 | 5
Cc1ccccc1C(=O)NCCN1CCOCC1 | 44* | 0 | -3 | 2 | -5
CCN(C(=O)COC(=O)c1ccccc1NC(=O)c1ccco1)C1CCS(=O)(=O)C1 (configuration not stated) | 43* | 2 | 46 | 2 | -1
CCCCc1nc(Cl)c(C#N)c2c1CCCC2 | 0 | -1 | -1 | 4 | -4
COc1cc(-c2noc(C)c2/C=C/c2ccc(C(=O)O)cc2)cc(OC)c1OC | 0 | 35* | · | 6 | 7
O=C(O)c1ccc(N2C(=O)c3cccc(Oc4ccc(Cl)cc4)c3C2=O)cc1 | 44* | 0 | -2 | 2 | 3
CCCCc1nc(SCCN2CCOCC2)c2c(=O)n(C)c(=O)n(C)c2n1 | 43* | -6 | 0 | 0 | -2
CCN(CC)S(=O)(=O)c1ccc(/C=C/C(=O)OCC(=O)Nc2ccc(C(N)=O)cc2)cc1 | 43* | -2 | -2 | 4 | 0
O=C(O)C1Sc2[nH]c(=O)sc2C2c3ccc(O)cc3OC(=O)C12 (configuration not stated) | 1 | 58* | 1 | · | -9
O=C(O)c1ccc(-n2cccc2/C=C2/SC(=O)N(CC(=O)N3CCCC3)C2=O)cc1 | 0 | 66* | · | · | 19*
CCOC(=O)COc1cccc2c(=O)n(CC(=O)N3CCCc4ccccc43)ccc12 | 0 | 1 | · | 1 | -2
CCCC#Cc1ccc2c(c1)[C@@H]1[C@@H](CCN1S(=O)(=O)c1ccccc1C)[C@@H](CO)N2 | · | -1 | · | · | 18*
C[C@@H]1CN([C@H](C)CO)C(=O)Cc2cc(NC(=O)CCCCCC(=O)Nc3ccccc3N)ccc2O[C@@H]1CN(C)Cc1ccc(Oc2ccccc2)cc1 | 0 | -2 | · | · | 16*
CCc1c(C)nc(SCC(=O)Nc2nc(-c3ccc(OC)cc3)cs2)[nH]c1=O | 43* | 3 | -2 | 0 | -3
CC(=O)c1cccc2c(O)c(C3=Nc4ccccc4C3=O)[nH]c12 | · | · | 37 | 28* | ·
Nc1nnc(CC(=O)NN=Cc2ccc([N+](=O)[O-])cc2)s1 | · | · | · | 8 | ·
CC(C)NC(=O)N(C)C[C@H]1Oc2ccc(NC(=O)CCC(F)(F)F)cc2C(=O)N([C@@H](C)CO)C[C@@H]1C | 0 | 1 | · | · | -2
CC(=O)Nc1ccc(Nc2nc(-c3ccccc3)nc3ccccc23)cc1 | 1 | 2 | 11 | -86 | -1
COc1ccc2oc(C(=O)N3CCN(c4ncccn4)CC3)c(C)c2c1 | 0 | 36* | 2 | -3 | 0
CCOc1ccc(-c2ncncc2-c2ccc(OC)cc2)c(O)c1 | · | · | 5 | 2 | ·
CCOC(=O)NN=C/C=C/c1ccco1 | · | · | · | 7 | ·
O=C(COC(=O)c1ccc(Cl)nc1)NCCNC(=O)COC(=O)c1ccc(Cl)nc1 | 0 | 3 | -3 | 4 | -1
O=C(Nc1ccccc1)N1C[C@@H]2[C@H](c3ccccc31)[C@@H](CO)N2CC1CCCC1 | -1 | -2 | · | · | 19*
C[C@@H]1CN([C@H](C)CO)C(=O)c2cccc(NC(=O)CCCCCC(=O)Nc3ccccc3N)c2O[C@H]1CN(C)Cc1ccc(-c2ccccc2)cc1 | 0 | 2 | · | · | 17*
COc1ccccc1-c1cc(NC(C)=O)c2ncc(-c3ccc(S(C)(=O)=O)cc3)n2c1 | 0 | 5 | 0 | · | -17
SMILES | FGF22 binding | Casp6 inh | NSD2 inh | UCH37 DUB inh | SIRT5 block
CC(C)=CC(=O)Nc1nnc(C)s1 | · | · | -1 | 28* | ·
C[C@@H]1CNC(=O)c2c(C(=O)NCC(=O)OC(C)(C)C)ncn21 | 43* | -3 | · | · | ·
CC(C)C[C@H](NC(=O)Nc1cccc(Br)c1)C(=O)O | 44* | -1 | -4 | 1 | -3
Cc1ccc(NC(=O)CN2C(=O)N/C(=C\c3cccn3-c3cccc(C(=O)O)c3)C2=O)cc1 | · | · | 31 | 9 | ·
C=CCC[C@@H](Cc1ccc(F)cc1)C(=O)OC[C@@H](C)NC(=O)[C@@H](CC=C)CC(=O)N[C@H](CO)Cc1ccccc1 | 1.4* | -4 | · | 2 | 8
CC(C)NC(=O)N(C)C[C@H]1Oc2ccc(NC(=O)C3CC3)cc2CC(=O)N([C@H](C)CO)C[C@H]1C | 0 | -2 | · | · | -2
COCC(=O)N1[C@H](CO)[C@H]2c3ccccc3N(C(=O)Nc3ccccc3F)C[C@H]21 | -1 | 2 | · | · | -2
Cc1cc(=O)n(C)c2ccccc12 | 43* | -1 | -8 | 7 | -1
Cc1ccc(S(=O)(=O)NN=Cc2c[nH]c3ccccc23)cc1 | · | · | · | 2 | ·
O=C(O)c1ccc(N=Nc2c(O)[nH]c3cc(Cl)ccc23)cc1 | 0 | 38* | 4 | · | 12
CC1=NN(c2ccccc2)C(=O)/C1=C\C=C\c1ccccc1 | 0 | -5 | 5 | · | -5
Cc1cc(-c2n[nH]c(=S)n2N=C/C(Br)=C/c2ccccc2)n[nH]1 | · | · | · | 2 | ·
CC(O)CNc1nc(Cl)c(C#N)s1 (configuration not stated) | 43* | -1 | 0 | 0 | 2
CCc1n[nH]c(=S)n1N=Cc1c[nH]c2ccc(Br)cc12 | · | · | · | 6 | ·
CN(C)c1ccc(CNCCC(Cc2ccccc2)c2ccco2)cc1 (configuration not stated) | 0 | -1 | 57* | 2 | -2
COCC(=O)N1C[C@@H](C)[C@H](OC)CN(C)C(=O)c2cc(NC(=O)C3CCC3)ccc2OC[C@@H]1C | 0 | -1 | · | · | 2
O=c1ccc2[n+]([O-])c3ccc(O)cc3oc-2c1 | · | 88* | 102* | 7 | 11
C[C@@H]1CN([C@H](C)CO)S(=O)(=O)c2ccc(C#Cc3ccc(F)cc3)cc2O[C@@H]1CN(C)C(=O)NC1CCCC1 | 0 | 0 | · | · | 2
COc1ccc(OCC(=O)N/N=C/C=C/c2ccccc2)cc1 | 43* | 2 | -3 | · | 0
COc1cccc(S(=O)(=O)N(C)C[C@H]2Oc3cc(C4=CCCC4)ccc3S(=O)(=O)N([C@@H](C)CO)C[C@H]2C)c1 | 0 | 3 | · | · | 21*
O=c1[nH]c(SCc2ccccc2)nc2c1sc1ccccc12 | 44* | 0 | -6 | -1 | -2
C[C@H]1c2cccc(O)c2C(O)=C2C(=O)C3(O)C(O)=C(C(N)=O)C(=O)[C@@H](N(C)C)[C@@H]3[C@@H](O)[C@@H]21 (some centres not stated) | 0 | 24 | · | 0 | -2
CN(C)c1ccc(C=NNC(=O)CN(c2cccc(Cl)c2)S(C)(=O)=O)cc1Br | · | · | · | 7 | ·

Assay outcomes deposited in PubChem by several laboratories.
